From ChEMBL document CHEMBL1122525, “Synthesis and antifungal activity of (E)-N-(6,6-dimethyl-2-hepten-4-ynyl)-N-methyl-1-naphtha lenemethanamine (SF 86-327) and related allylamine derivatives with enhanced oral activity” (1984)
Converted amounts (≈) assume the structure as drawn.

Legend:
Microsporum canis = experiment: In vitro minimum inhibitory concentration (MIC) against isolates of Microsporum canis in Sabouraud's dextrose broth; format: functional
Procedure, shortened: (§1)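 Tube broth dilution in Sabouraud's dextrose broth, pH 6.5. Compounds were dissolved in Me₂SO and serially diluted in medium, then incubated at 30 °C. Growth control was read at 48 h for Candida albicans and C. parapsilosis, 72 h for Aspergillus fumigatus, and 7 days for Sporothrix schenckii and the dermatophytes. MIC is the lowest concentration with no macroscopic growth.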

Epidermophyton floccosum = experiment: In vitro minimum inhibitory concentration (MIC) against isolates of Epidermophyton floccosum in Sabouraud's dextrose broth; format: functional; procedure, shortened: as §1
Candida parapsilosis = experiment: In vitro minimum inhibitory concentration (MIC) against isolates of Candida parapsilosis in Sabouraud's dextrose broth; format: functional; conditions: Lodderomyces parapsilosis; procedure, shortened: as §1
Sporothrix schenckii = experiment: In vitro minimum inhibitory concentration (MIC) against isolates of Sporothrix schenck ii in Sabouraud's dextrose broth; format: functional; procedure, shortened: as §1
Trichophyton benhamiae = experiment: In vitro minimum inhibitory concentration (MIC) against isolates of Trichophyton mentagrophytes in Sabouraud's dextrose broth; format: functional, Arthroderma benhamiae; procedure, shortened: as §1
Aspergillus fumigatus = experiment: In vitro minimum inhibitory concentration (MIC) against isolates of Aspergillus fumigatus in Sabouraud's dextrose broth; format: functional; procedure, shortened: as §1
Candida albicans = experiment: In vitro minimum inhibitory concentration (MIC) against isolates of Candida albicans in Sabouraud's dextrose broth; format: functional; procedure, shortened: as §1
Cavia porcellus [1] = experiment: Compound was evaluated in vivo for the activity (% mycological cure) by oral treatment of guinea pig dermatophytosis caused by Trichophyton mentagrophytes. Dose =5 mg/kg/day; format: functional
Procedure, shortened: (§2)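 Guinea pigs, 8–10 per dose, with shorn lumbar backs were inoculated over a 3.5 cm circle with 0.1 mL Sabouraud 2% dextrose broth carrying 10^6 cfu T. mentagrophytes. Compound in miglyol 812 was given as 0.5 mL by stomach tube once daily for 9 days from the inoculation day. One day after the last dose, hairs from lesions were cultured and hair-root regions examined microscopically for fungal growth.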

Cavia porcellus [2] = experiment: Compound was evaluated in vivo for the activity (% mycological cure) by oral treatment of guinea pig dermatophytosis caused by Trichophyton mentagrophytes. Dose = 10 mg/kg/day; format: functional; procedure, shortened: as §2
Cavia porcellus [3] = experiment: Compound was evaluated in vivo for the activity (% mycological cure) by oral treatment of guinea pig dermatophytosis caused by Trichophyton mentagrophytes. Dose = 150 mg/kg/day; format: functional; procedure, shortened: as §2
Cavia porcellus [4] = experiment: Compound was evaluated in vivo for the activity (% mycological cure) by topical treatment of guinea pig dermatophytosis caused by Trichophyton mentagrophytes (0.125% of compound); format: functional
Procedure, shortened: (§3)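 Infection model: 8–10 guinea pigs per dose level, lumbar backs shorn, 10^6 cfu T. mentagrophytes in 0.1 mL Sabouraud 2% dextrose broth applied over a 3.5 cm diameter area. Starting 48 h post-inoculation, 0.4 mL compound solution in PEG 400/ethanol 75/25 (v/v) was spread on the lesion once daily for 7 days. Read-out on day 3 after the last treatment: hair cultures checked microscopically for growth at hair roots.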

Cavia porcellus [5] = experiment: Compound was evaluated in vivo for the activity (% mycological cure) by topical treatment of guinea pig dermatophytosis caused by Trichophyton mentagrophytes (0.5% of compound); format: functional; procedure, shortened: as §3
Cavia porcellus [6] = experiment: Compound was evaluated in vivo for the activity (% mycological cure) by oral treatment of guinea pig dermatophytosis caused by Trichophyton mentagrophytes. Dose = 37.5 mg/kg/day; format: functional; procedure, shortened: as §2
Cavia porcellus [7] = experiment: Compound was evaluated in vivo for the activity (% mycological cure) by oral treatment of guinea pig dermatophytosis caused by Trichophyton mentagrophytes. Dose = 5 mg/kg/day; format: functional; procedure, shortened: as §2
Cavia porcellus [8] = experiment: Compound was evaluated in vivo for the activity (% mycological cure) by oral treatment of guinea pig dermatophytosis caused by Trichophyton mentagrophytes. Dose = 75 mg/kg/day; format: functional; procedure, shortened: as §2

| Compound | MIC (Microsporum canis) [µg/mL] | MIC (Epidermophyton floccosum) [µg/mL] | MIC (Candida parapsilosis) [µg/mL] | MIC (Sporothrix schenckii) [µg/mL] | MIC (Trichophyton benhamiae) [µg/mL] | MIC (Aspergillus fumigatus) [µg/mL] | MIC (Candida albicans) [µg/mL] | Activity (Cavia porcellus [1]) [%] | Activity (Cavia porcellus [2]) [%] | Activity (Cavia porcellus [3]) [%] | Activity (Cavia porcellus [4]) [%] | Activity (Cavia porcellus [5]) [%] | Activity (Cavia porcellus [6]) [%] | Activity (Cavia porcellus [7]) [%] | Activity (Cavia porcellus [8]) [%] |
| --- | --- | --- | --- | --- | --- | --- | --- | --- | --- | --- | --- | --- | --- | --- | --- |
| CCCCC#CC#CCN(C)Cc1cccc2ccccc12 | 0.8 (≈ 2.76 µM) | 3.1 (≈ 10.7 µM) | 100 (≈ 346 µM) | 100 (≈ 346 µM) | 0.2 (≈ 0.691 µM) | – | – | – | – | – | – | – | – | – | – |
| CCCC/C=C/C#CCN(C)Cc1cccc2ccccc12 | 0.2 (≈ 0.686 µM) | 1.6 (≈ 5.49 µM) | > 100 | > 100 | 0.2 (≈ 0.686 µM) | – | – | – | – | – | – | – | – | – | – |
| CN(C/C=C/C#CC(C)(C)C)Cc1cccc2ccccc12 [TERBINAFINE] | 0.006 (≈ 0.0206 µM) | 0.006 (≈ 0.0206 µM) | 0.4 (≈ 1.37 µM) | 0.4 (≈ 1.37 µM) | 0.006 (≈ 0.0206 µM) | 0.8 (≈ 2.75 µM) | 25 (≈ 85.8 µM) | – | 100 | – | – | – | – | 98 | – |

The remaining compounds from weak to strong by MIC (Microsporum canis), led by results:

| MIC (Microsporum canis) [µg/mL] | MIC (Epidermophyton floccosum) [µg/mL] | MIC (Candida parapsilosis) [µg/mL] | MIC (Sporothrix schenckii) [µg/mL] | MIC (Trichophyton benhamiae) [µg/mL] | MIC (Aspergillus fumigatus) [µg/mL] | MIC (Candida albicans) [µg/mL] | Compound | Activity (Cavia porcellus [1]) [%] | Activity (Cavia porcellus [2]) [%] | Activity (Cavia porcellus [3]) [%] | Activity (Cavia porcellus [4]) [%] | Activity (Cavia porcellus [5]) [%] | Activity (Cavia porcellus [6]) [%] | Activity (Cavia porcellus [7]) [%] | Activity (Cavia porcellus [8]) [%] |
| --- | --- | --- | --- | --- | --- | --- | --- | --- | --- | --- | --- | --- | --- | --- | --- |
| 0.2 (≈ 0.686 µM) | 100 (≈ 343 µM) | 100 (≈ 343 µM) | 50 (≈ 172 µM) | 0.2 (≈ 0.686 µM) | – | – | CCCCC#C/C=C\CN(C)Cc1cccc2ccccc12 | – | – | – | – | – | – | – | – |
| 0.1 (≈ 0.341 µM) | 0.2 (≈ 0.682 µM) | 1.6 (≈ 5.45 µM) | 3.1 (≈ 10.6 µM) | 0.05 (≈ 0.17 µM) | – | – | CCCC/C=C/C=C/CN(C)Cc1cccc2ccccc12 | – | – | 43 | 40 | 69 | – | – | – |
| 0.1 (≈ 0.348 µM) | 0.2 (≈ 0.696 µM) | 1.6 (≈ 5.57 µM) | 1.6 (≈ 5.57 µM) | 0.05 (≈ 0.174 µM) | – | – | CN(C/C=C/c1ccccc1)Cc1cccc2ccccc12 [NAFTIFINE] | – | – | – | 35 | 65 | – | – | – |
| 0.01 (≈ 0.0343 µM) | 0.01 (≈ 0.0343 µM) | 0.4 (≈ 1.37 µM) | 1.6 (≈ 5.49 µM) | 0.01 (≈ 0.0343 µM) | 100 (≈ 343 µM) | 100 (≈ 343 µM) | CCCCC#C/C=C/CN(C)Cc1cccc2ccccc12 | – | 15 | 100 | 83 | 100 | 83 | 0 | 100 |
| 0.006 (≈ 0.0206 µM) | 0.006 (≈ 0.0206 µM) | 0.4 (≈ 1.37 µM) | 0.8 (≈ 2.75 µM) | 0.01 (≈ 0.0343 µM) | 100 (≈ 343 µM) | 100 (≈ 343 µM) | CCC(C)C#C/C=C/CN(C)Cc1cccc2ccccc12 (configuration not stated) | 23 | 75 | – | – | – | – | – | – |
